Our source for the Activity values is ChEMBL document CHEMBL4257469, “Deciphering the role of hydrophobic and hydrophilic bile acids in angiogenesis using in vitro and in vivo model systems” (Medchemcomm, 2017).

Data set [1] is filed under the species Danio rerio. Nature of the data set: Antiangiogenic activity in Tg(fli:eGFP) zebrafish embryo assessed as effect on phynotypic changes after 72 hrs post fertilization by fluorescence microscopic analysis. The class given is functional, organism-based. The gist of the method:
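Tg(fli1:eGFP) zebrafish embryos were selected at 48 hpf, 20–25 per well, and exposed to bile acids at 6.25, 12.5 and 25 μM in embryo water from DMSO stocks. Vehicle was 0.1% DMSO. At 72 hpf the solutions were replaced with fresh embryo water. Embryos were anesthetized with tricaine and imaged by stereo and fluorescence microscopy for sub-intestinal vessel sprouting and branching. Two experiments, 50 embryos per group.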

Data set [2] concerns HUVEC. Nature of the data set: Decrease in MMP9 level in HUVEC at 12.5 uM after 24 hrs by ELISA. The data set is classed as functional, cell-based. Particulars: Homo sapiens. Put shortly: (§1)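 HUVECs in 6-well plates treated with 12.5 μM bile acid or DMSO vehicle. Medium supernatant collected 12 and 24 h after treatment. MMP9 measured by ELISA with HRP read-out at 405 nm, concentration interpolated from an MMP9 standard curve. Experiments done in duplicate.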
A general note: ELISA stands for enzyme-linked immunosorbent assay.

The test system of data set [3] is HUVEC. Nature of the data set: Antiangiogenic activity in HUVEC assessed as inhibition of endothelial tube formation at 25 uM after overnight incubation by inverted microscopic analysis. The class given is functional, cell-based. Particulars: Homo sapiens. The gist of the method: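 HUVECs at passages 2–5 were seeded at 2 × 10^5 cells per well on a gelled basement membrane matrix, made as Matrigel mixed 1:1 with plain EBM-2. Bile acids were added at 12.5 and 25 μM, with DMSO as vehicle control, and cells were treated overnight. Bright-field images were taken at 10× from five fields per well. Nodes and tube lengths were quantified. Runs were in triplicate; statistics by one-way ANOVA (Dunnett).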

For data set [4], the system named is HUVEC. The data set is described as follows: Induction of angiogenesis in HUVEC assessed as increase in tube length at 12.5 uM after overnight incubation by inverted microscopic analysis. The data set is classed as functional, cell-based. Particulars: Homo sapiens. Put shortly: (§2)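 Wells coated with Matigel:plain EBM-2 (1:1). HUVECs added at 2 × 10⁵ cells/well with bile acid (12.5 or 25 μM) or vehicle and left overnight. Bright-field images at 10× from five fields per well; nodes and tube lengths counted. Triplicate, three independent experiments; one-way ANOVA with Dunnett's test.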

The species named for data set [5] is Danio rerio. The data set is described as follows: Pro-angiogenic activity in Tg(fli:eGFP) zebrafish embryo assessed as increase in sprouting and branching of sub-intestinal vessels (after 72 hrs post fertilization by fluorescence microscopic analysis. The class given is functional, organism-based. The gist of the method:
(§3)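 Tg(fli1:eGFP) embryos selected at 48 hpf, 20–25 per well, raised at 28.5 °C. Bile acids (DMSO stock, diluted in embryo water) given at 6.25, 12.5 or 25 μM; 0.1% DMSO as vehicle control. Solutions replaced with fresh water at 72 hpf, embryos anaesthetised with tricaine and sub-intestinal vessels imaged by fluorescence. Scored as percentage of embryos; two experiments, 50 embryos/group.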

The subject of data set [6] is HUVEC. Nature of the data set: Induction of angiogenesis in HUVEC assessed as increase in number of nodes at 12.5 uM after overnight incubation by inverted microscopic analysis relative to control. The data set is classed as functional, Homo sapiens. The gist of the method: as §2
Data set [7] is filed under the species Danio rerio. Nature of the data set: Pro-angiogenic activity in Tg(fli:eGFP) zebrafish embryo assessed as increase in branching of sub-intestinal veins at 12.5 uM after 72 hrs post fertilization by fluorescence microscopic analysis. The data set is classed as functional, organism-based. Put shortly:
as §3

For data set [8], the species on record is Danio rerio. The data set is described as follows: Toxicity in zebrafish embryo assessed as reduction in embryo survival up to 50 uM. Conditions: in vivo. The class given is organism-based.
Data set [9] relates to HUVEC. Nature of the data set: Increase in VEGFR2 m-RNA expression in HUVEC at 12.5 uM after 12 to 24 hrs by RT-qPCR analysis. The data set is classed as functional, cell-based. Particulars: Homo sapiens. Put shortly: (§4)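 HUVECs treated with 12.5 μM bile acid or DMSO for 12 and 24 h. Total RNA extracted and 1 μg reverse-transcribed. SYBR-green qPCR for VEGFR1/VEGFR2: 95 °C 10 min, then 40 cycles of 95 °C 5 s / 60 °C 30 s. ΔΔCT normalised to GAPDH and expressed as fold change over control; repeated twice.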
(In qPCR the cycle at which signal appears reflects the starting amount.)

The subject of data set [10] is HUVEC. The data set is described as follows: Increase in VEGFR1 m-RNA expression in HUVEC at 12.5 uM after 12 to 24 hrs by RT-qPCR analysis. The class given is functional, cell-based. Conditions: Homo sapiens. Put shortly: as §4
For data set [11], the species on record is Danio rerio. Nature of the data set: Pro-angiogenic activity in Tg(fli:eGFP) zebrafish embryo assessed as arcades formation at 12.5 uM after 72 hrs post fertilization by fluorescence microscopic analysis. The data set is classed as functional, organism-based. The gist of the method:
as §3

For data set [12], the species on record is Danio rerio. Nature of the data set: Pro-angiogenic activity in Tg(fli:eGFP) zebrafish embryo at 6.25 uM after 72 hrs post fertilization by fluorescence microscopic analysis. The class given is functional, organism-based. Put shortly:
as §3

The subject of data set [13] is HUVEC. The data set is described as follows: Pro-angiogenic activity in HUVEC assessed as stress fiber formation at 12.5 uM after overnight incubation by FITC-conjugated phalloidin staining based confocal microscopic analysis. The class given is functional, cell-based. Particulars: Homo sapiens. The gist of the method: (§5)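 HUVECs grown to 70% confluency on coverslips and treated with bile acids overnight. Fixed in 4% paraformaldehyde for 5 min and blocked with 1% BSA/0.1% Triton X-100 for 2 h. Stained with anti-VE-cadherin (1:200, 4 °C overnight) plus Alexa-488 secondary, FITC-phalloidin (1:100) for F-actin, and DAPI. Confocal imaging; repeated twice.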

Data set [14] deals with HUVEC. The data set is described as follows: Increase in MMP9 level in HUVEC at 12.5 uM after 24 hrs by ELISA. The class given is functional, cell-based. Particulars: Homo sapiens. The gist of the method:
as §1

For data set [15], the species on record is Danio rerio. Nature of the data set: Pro-angiogenic activity in Tg(fli:eGFP) zebrafish embryo assessed as increase in sprouting of sub-intestinal veins at 12.5 uM after 72 hrs post fertilization by fluorescence microscopic analysis. The data set is classed as functional, organism-based. Put shortly: as §3
For data set [16], the system named is HUVEC. Nature of the data set: Increase in wound healing in HUVEC at 12.5 uM after 18 to 24 hrs by phase contrast microscopic analysis. The class given is functional, cell-based. Particulars: Homo sapiens. Put shortly: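 HUVECs grown to a confluent monolayer in 12-well plates and serum-deprived overnight. Scratched with a p200 tip, washed with DPBS, then given complete EBM-2 with 12.5 μM bile acid or DMSO vehicle. Imaged from a marked reference point at 0 h and after 18–24 h (phase contrast, 10×); percentage of migrated cells versus control. Triplicate; Dunnett's test.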

Data set [17] relates to HUVEC. The data set is described as follows: Induction of angiogenesis in HUVEC assessed as increase in tube formation at 12.5 uM after overnight incubation by inverted microscopic analysis. Conditions: Homo sapiens. The class given is functional, cell-based. The gist of the method: as §2
Data set [18] deals with HUVEC. Nature of the data set: Pro-angiogenic activity in HUVEC assessed as decrease in cell-to-cell contact at 12.5 uM after overnight incubation by FITC-conjugated phalloidin staining based confocal microscopic analysis. The data set is classed as functional. Conditions: Homo sapiens. Put shortly:
as §5

For data set [19], the system named is HUVEC. The data set is described as follows: Cytotoxicity against HUVEC assessed as reduction in cell viability at 6.25 to 100 uM after 24 hrs by MTT assay. The data set is classed as cell-based. Conditions: human. Put shortly: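 HUVECs at passages 2–5 were seeded at 5 × 10^3 cells per well in complete EBM-2 and allowed to adhere for 24 h. They were serum-starved 4 h, then given serially diluted bile acids (100 to 6.25 μM) in complete medium for 24 h. MTT was added for 4 h at 37 °C. Formazan was dissolved in DMSO and absorbance read at 550 nm. Three independent experiments.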
A general note: Tetrazolium dyes change colour on reduction, which living cells bring about.

Data set [20] has as its system HUVEC. Nature of the data set: Cytotoxicity against HUVEC assessed as reduction in cell death up to 12.5 uM after 24 hrs by MTT assay. The data set is classed as cell-based. Particulars: human. Put shortly: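 HUVECs (passages 2–5, complete EBM-2) seeded at 5 × 10³ cells/well and left 24 h to adhere. Serum-starved 4 h, then exposed to bile acids (serial dilutions, 100 to 6.25 μM) in complete medium for 24 h. MTT added for 4 h at 37 °C, formazan dissolved in DMSO, absorbance read at 550 nm. Run in triplicate; three independent experiments.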

For data set [21], the system named is HUVEC. The data set is described as follows: Pro-angiogenic activity in HUVEC assessed as decrease in VE-cadherin expression at 12.5 uM after overnight incubation by FITC-conjugated phalloidin staining based confocal microscopic analysis. The class given is functional, cell-based. Particulars: Homo sapiens. The gist of the method: as §5
Data set [22] is filed under the species Danio rerio. Nature of the data set: Pro-angiogenic activity in Tg(fli:eGFP) zebrafish embryo assessed as sub-intestinal vein baskets extending towards ventral side at 12.5 uM after 72 hrs post fertilization by fluorescence microscopic analysis. The data set is classed as functional, organism-based. The gist of the method:
as §3

Active and inactive are the calls of the source. The calls are words filed in the database; no cut-off is given here.

For the compound `O=c1cc(N2CCOCC2)oc2c(-c3ccccc3)cccc12`, the result in the data set listed under Danio rerio [1] was Active.
In the case of `C[C@H](CCC(=O)O)[C@H]1CC[C@H]2[C@@H]3[C@H](O)C[C@@H]4C[C@H](O)CC[C@]4(C)[C@H]3CC[C@]12C` [CHENODIOL], the result in the data set with HUVEC [2], in the data set on HUVEC [4], in the data set listed under Danio rerio [7], in the data set on HUVEC [9], in the data set on HUVEC [10] and in the data set filed under Danio rerio [11] was Active. The outcome in the data set filed under Danio rerio [12], in the data set with HUVEC [13], in the data set on HUVEC [14], in the data set filed under Danio rerio [15], with HUVEC [16] and in the data set with HUVEC [17] was Active. In addition, the result with HUVEC [18], in the data set with HUVEC [21] and in the data set filed under Danio rerio [22] was Active. Also, the result in the data set with HUVEC [3] was inactive. The Activity entry was “Dose-dependent effect” in the data set filed under Danio rerio [5]; 150% in the data set with HUVEC [6]; “Non-Toxic” in the data set listed under Danio rerio [8]; “Non-Toxic” in the data set on HUVEC [19]; “Non-Toxic” with HUVEC [20].
